Source: ChEMBL document CHEMBL1123757, “Selective thromboxane synthetase inhibitors and antihypertensive agents. New derivatives of 4-hydrazino-5H-pyridazino[4,5-b]indole, 4-hydrazinopyridazino[4,5-a]indole, and related compounds” (J Med Chem, 1987)

Tests used:
Rattus norvegicus [1] = experiment: Antihypertensive activity in spontaneously hypertensive rats (SHR) measured by percentage fall in arterial pressure (AP) at 1 mg/kg administered intraperitoneally at 3 h; type: functional, Artery; conditions: route intraperitoneal
Outline: (§1)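 Unanesthetized Okamoto-strain SHR, male and female, 8 weeks old, 300–350 g, systolic pressure ≥190 mmHg, heart rate 400–650 beats/min; five animals per dose. Given ip at 2.5 mL/kg, dissolved or suspended in normal saline or saline with 0.2% (carboxymethyl)cellulose and 1.0% Tween 80. Tail AP and CR recorded by mechanical transduction at set times; reported as percentage fall from control.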

Rattus norvegicus [2] = experiment: Percent fall in systolic blood pressure, directly measured on carotid (iv on the jugular vein) of spontaneously hypertensive rats at 1 mg/kg after 120 minutes; type: functional, Artery
Outline: (§2)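 Anesthetized (sodium pentobarbital, 70 mg/kg) male and female Okamoto SHR, 8 weeks old, 300–350 g. Given iv into the jugular vein in normal saline. Arterial pressure and cardiac rhythm are recorded directly from the carotid by polygraph at set times after dosing. Each is expressed as percent change from the pre-dose control value.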

Cavia porcellus [3] = experiment: Effect on thromboxane synthetase activity (ex vivo) at 100 mg/kg expressed as percent increase in TXB2; type: functional
Outline: (§3)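 Fasted male or female guinea pigs (250–300 g, five per group) dosed orally in normal saline or saline with 0.2% (carboxymethyl)cellulose/1.0% Tween 80; controls given vehicle. Under ether, cardiac blood collected into 3.8% citrate. PRP adjusted to […] and aggregation induced by ADP (second wave) or AA, read by absorbance aggregometry. PGE2 and TXB2 measured by RIA.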

Rattus norvegicus [4] = experiment: Antihypertensive activity in spontaneously hypertensive rats (SHR) measured by percentage fall in arterial pressure (AP) at 5 mg/kg administered intraperitoneally at 24 h; type: functional, Artery; conditions: route intraperitoneal; outline: as §1
Rattus norvegicus [5] = experiment: Antihypertensive activity in spontaneously hypertensive rats (SHR) measured by percentage fall in arterial pressure (AP) at 5 mg/kg administered intraperitoneally at 1 h; type: functional, Artery; conditions: route intraperitoneal; outline: as §1
Rattus norvegicus [6] = experiment: Antihypertensive activity in spontaneously hypertensive rats (SHR) measured by percentage fall in cardiac rhythm (CR) at 25 mg/kg administered intraperitoneally at 24 h; type: functional, Heart; conditions: route intraperitoneal; outline: as §1
Rattus norvegicus [7] = experiment: Antihypertensive activity in spontaneously hypertensive rats (SHR) measured by percentage fall in arterial pressure (AP) at 25 mg/kg administered intraperitoneally at 5 h; type: functional, Artery; conditions: route intraperitoneal; outline: as §1
Homo sapiens [8] = species on record: Homo sapiens; experiment: In vitro inhibition of platelet aggregation induced by ADP-II (PRP incubated for 60 minutes at 37 degree C) at 10e-5 M; type: functional; conditions: 1 h
Outline: (§4)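 Human venous blood anticoagulated with 3.8% sodium citrate (1:9). PRP from centrifugation at 800 rpm for 10 min at room temperature. Count adjusted with PPP to […]. Compound in saline with 10% ethylene glycol is added to PRP and incubated at 37 °C before the agonist. Agonists: ADP 2×10^-5 M, AA 0.6 mM, PGH2 2.8 μM, adrenaline 0.6 μM. Born absorbance aggregometry; n = 5.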

Rattus norvegicus [9] = experiment: Antihypertensive activity in spontaneously hypertensive rats (SHR) measured by percentage fall in arterial pressure (AP) at 25 mg/kg administered intraperitoneally at 24 h; type: functional, Artery; conditions: route intraperitoneal; outline: as §1
[10] = Effect on PGI-2 release from rat aortic tissue at a final concentration of 10e -4 for an incubation time of 10 minutes; type: functional
Outline: (§5)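 Female Wistar rats (200–220 g) received heparin 200 IU/kg ip and were killed 10 min later. Aortic pieces of about 25 mm² were washed in ice-cold oxygenated Krebs–Henseleit buffer, then incubated in 1 mL buffer at 37 °C. Compound at 10^-4 M final was added 10 min before tissue transfer. PGI2 release was read as antiaggregatory activity of the incubate on ADP (2×10^-6 M)-induced human PRP aggregation and by 6-keto-PGF1α RIA. n = 4.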

[11] = Effect on PGI-2 release from rat aortic tissue at a final concentration of 10e -4 for an incubation time of 30 minutes; type: functional; outline: as §5
Homo sapiens [12] = species on record: Homo sapiens; experiment: In vitro inhibition of platelet aggregation induced by DD (PRP incubated for 5 minutes at 37 degree C) at 10e-5 M; type: functional; outline: as §4
Rattus norvegicus [13] = experiment: Antihypertensive activity in spontaneously hypertensive rats (SHR) measured by percentage fall in cardiac rhythm (CR) at 1 mg/kg administered intraperitoneally at 1 h; type: functional, Heart; conditions: route intraperitoneal; outline: as §1
[14] = Effect on PGI-2 release from rat aortic tissue at a final concentration of 10e -4 for an incubation time of 25 minutes; type: functional; outline: as §5
Rattus norvegicus [15] = experiment: Antihypertensive activity in spontaneously hypertensive rats (SHR) measured by percentage fall in cardiac rhythm (CR) at 5 mg/kg administered intraperitoneally at 1 h; type: functional, Heart; conditions: route intraperitoneal
Outline: (§6)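 Conscious SHR (Okamoto strain), 8 weeks old, male and female, 300–350 g, systolic BP ≥190 mmHg, CR 400–650 beats/min. Given ip or po at 2.5 mL/kg in normal saline or saline with 0.2% (carboxymethyl)cellulose and 1.0% Tween 80. Tail AP and CR recorded by mechanical transduction at 1, 3, 5 and 24 h, five animals per dose. Effect expressed as % fall versus control.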

[16] = Effect on thromboxane synthetase activity on in vitro platelet aggregation induced by AA at 10e -5 M expressed as percent increase in PGE-2; type: functional, Homo sapiens
Outline: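 Human citrated PRP adjusted to 200 000 […], compound at 10^-5 M final in saline/10% ethylene glycol, incubated at 37 °C. Aggregation induced with arachidonic acid 0.6 mM and read by Born absorbance aggregometry. PGE2 and TXB2 in the aggregated samples measured by radioimmunoassay. n = 5.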

Cavia porcellus [17] = experiment: Effect on thromboxane synthetase activity (ex vivo) at 100 mg/kg expressed as percent increase in PGE-2; type: functional; outline: as §3
Rattus norvegicus [18] = experiment: Antihypertensive activity in spontaneously hypertensive rats (SHR) measured by percentage fall in arterial pressure (AP) at 25 mg/kg administered intraperitoneally at 3 h; type: functional, Artery; conditions: route intraperitoneal; outline: as §1
Homo sapiens [19] = species on record: Homo sapiens; experiment: In vitro inhibition of platelet aggregation induced by ADP-II (PRP incubated for 5 minutes at 37 degree C) at 10e-5 M; type: functional; outline: as §4
Rattus norvegicus [20] = experiment: Percent increase in cardiac rhythm, directly measured on carotid (iv on the jugular vein) of spontaneously hypertensive rats at 1 mg/kg after 30 minutes; type: functional, Heart; outline: as §2
Rattus norvegicus [21] = experiment: Antihypertensive activity in spontaneously hypertensive rats (SHR) measured by percentage fall in arterial pressure (AP) at 25 mg/kg administered perorally at 24 h; type: functional, Artery; conditions: route oral
Outline: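 Oral dosing at 2.5 mL/kg to unanesthetized male and female Okamoto-strain SHR (8 weeks old, 300–350 g, systolic pressure ≥190 mmHg, heart rate 400–650 beats/min), five per dose. Vehicle was normal saline or saline with 0.2% (carboxymethyl)cellulose and 1.0% Tween 80. AP measured on the tail by mechanical transduction at set times; expressed as percentage fall from control.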

Rattus norvegicus [22] = experiment: Percent fall in systolic blood pressure, directly measured on carotid (iv on the jugular vein) of spontaneously hypertensive rats at 1 mg/kg after 240 minutes; type: functional, Artery; outline: as §2
Rattus norvegicus [23] = experiment: Antihypertensive activity in spontaneously hypertensive rats (SHR) measured by percentage fall in cardiac rhythm (CR) at 25 mg/kg administered intraperitoneally at 5 h; type: functional, Heart; conditions: route intraperitoneal; outline: as §6

COc1ccc2[nH]c3c(NN)nncc3c2c1.Cl
Decrease in AP (Rattus norvegicus [1]): 5%
Decrease in blood pressure (Rattus norvegicus [2]): 40%
inhibition in vivo at 100 mg/kg (Cavia porcellus [3]): 95%
Decrease in AP (Rattus norvegicus [4]): 9%
Decrease in AP (Rattus norvegicus [5]): 50%
Decrease in CR (Rattus norvegicus [6]): 38%
Decrease in AP (Rattus norvegicus [7]): 50%
inhibition at 10 µM (Homo sapiens [8]): 100%
Decrease in AP (Rattus norvegicus [9]): 10%
Inhibition [10]: 50%
Inhibition [11]: 35%
inhibition at 10 µM (Homo sapiens [12]): 100%
Decrease in CR (Rattus norvegicus [13]): 9%
Inhibition [14]: 45%
Decrease in CR (Rattus norvegicus [15]): -9%
Increase [16]: 47%
Increase (Cavia porcellus [17]): 35%
Decrease in AP (Rattus norvegicus [18]): 57%
inhibition at 10 µM (Homo sapiens [19]): 100%
Increase (Rattus norvegicus [20]): 12%
Decrease in AP (Rattus norvegicus [21]): 15%
Decrease in blood pressure (Rattus norvegicus [22]): 30%
Decrease in CR (Rattus norvegicus [23]): 24%
